How the values were obtained:
[1] = target: T1, Estrogen receptor (Mus musculus) (UniProt P19785); assay: Displacement of [6,7-3H]-17beta-estadiol from estrogen receptor in Tuck No. 1 mouse uterine cytosol at 1000 molar ratio of compound/radioligand incubated 15 mins prior to radioligand addition measured after 1 hr by liquid scintillation counting relative to control; conditions: Uterus
T1 sequence (whole entry): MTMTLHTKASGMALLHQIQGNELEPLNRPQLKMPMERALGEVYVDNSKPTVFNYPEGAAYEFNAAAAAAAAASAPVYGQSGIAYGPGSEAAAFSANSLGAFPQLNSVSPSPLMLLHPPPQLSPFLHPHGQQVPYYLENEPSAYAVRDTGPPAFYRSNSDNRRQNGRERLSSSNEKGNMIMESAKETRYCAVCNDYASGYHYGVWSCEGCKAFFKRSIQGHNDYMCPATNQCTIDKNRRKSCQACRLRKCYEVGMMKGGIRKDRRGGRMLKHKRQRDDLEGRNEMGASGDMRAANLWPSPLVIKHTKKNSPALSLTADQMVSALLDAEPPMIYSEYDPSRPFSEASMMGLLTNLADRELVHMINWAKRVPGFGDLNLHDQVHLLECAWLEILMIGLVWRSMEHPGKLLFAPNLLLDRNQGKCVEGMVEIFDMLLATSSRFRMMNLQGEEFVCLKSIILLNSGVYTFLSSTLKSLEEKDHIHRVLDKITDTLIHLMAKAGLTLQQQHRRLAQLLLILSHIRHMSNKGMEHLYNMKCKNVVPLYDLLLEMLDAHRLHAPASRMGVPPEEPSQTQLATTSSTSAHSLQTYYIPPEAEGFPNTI
Method in brief: (§1)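 Uterine cytosol is the 105 000g, 1 h, 4-5 °C supernatant of homogenates from mice ovariectomized one week earlier, prepared in Tris 0.01 M pH 7.4 with EDTA and DTT. Compound is preincubated with cytosol 15 min at 5-7 °C, then [6,7-3H]-estradiol (0.5 × 10^-12 g mol) is added for 1 h. Samples are run on 10-30% sucrose gradients. Inhibition is calculated from 8S-peak cpm normalized to total cpm versus control.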

[2] = target: T1, Estrogen receptor (Mus musculus); assay: Displacement of [6,7-3H]-17beta-estadiol from estrogen receptor in Tuck No. 1 mouse uterine cytosol at 100 molar ratio of compound/radioligand incubated 15 mins prior to radioligand addition measured after 1 hr by liquid scintillation counting relative to control; conditions: Uterus; method in brief: as §1
[3] = target: T1, Estrogen receptor (Mus musculus); assay: Displacement of [6,7-3H]-17beta-estadiol from estrogen receptor in Tuck No. 1 mouse uterine cytosol at 10 molar ratio of compound/radioligand incubated 15 mins prior to radioligand addition measured after 1 hr by liquid scintillation counting relative to control; conditions: Uterus; method in brief: as §1
Mus musculus [4] = assay: Antiestrogenic activity in immature Tuck No. 1 mouse assessed as reduction of 17beta-estradiol-induced mean uterine weight at 100 molar ratio of compound/17beta-estradiol, sc qd for 3 days (reference value: 25.5 +/- 1.9 mg); type: functional
Rattus norvegicus [5] = assay: Antiestrogenic activity in immature Wistar rat assessed as reduction of 17beta-estradiol-induced mean uterine weight at 3.16 molar ratio of compound/17beta-estradiol, sc qd for 3 days (reference value: 64.4 +/- 3.5 mg); type: functional
Method in brief: (§2)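 Immature Wistar rats, randomized into groups of 5-6, injected sc daily for 3 days with arachis oil vehicle, 17β-estradiol alone or estradiol plus test compound. Estradiol and compound are given as two separate injections. Estradiol total dose […]. Read-out is uterine weight, reported as mean ± SEM in mg.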

Mus musculus [6] = assay: Antiestrogenic activity in immature Tuck No. 1 mouse assessed as reduction of 17beta-estradiol-induced mean uterine weight at 1000 molar ratio of compound/17beta-estradiol, sc qd for 3 days (reference value: 25.5 +/- 1.9 mg); type: functional
Rattus norvegicus [7] = assay: Antiestrogenic activity in immature Wistar rat assessed as reduction of 17beta-estradiol-induced mean uterine weight at 200 molar ratio of compound/17beta-estradiol, sc qd for 3 days (reference value: 64.4 +/- 3.5 mg); type: functional; method in brief: as §2
[8] = target: T1, Estrogen receptor (Mus musculus); assay: Displacement of [6,7-3H]-17beta-estadiol from estrogen receptor in Tuck No. 1 mouse uterine cytosol at 3.16 molar ratio of compound/radioligand incubated 15 mins prior to radioligand addition measured after 1 hr by liquid scintillation counting relative to control; conditions: Uterus
Method in brief: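 Uteri from Tuck No. 1 mice (6 weeks old, ovariectomized, used 1 week later) pulverized and homogenized at 4 °C in 0.01 M Tris pH 7.4 with EDTA and dithiothreitol; 105000g, 1 h cytosol. Compound preincubated with cytosol 15 min at 5-7 °C, then [6,7-3H]-estradiol added for 1 h. 10-30% sucrose gradients spun 275000g, 15 h; % inhibition computed from 8S-peak cpm normalized to total gradient cpm versus control.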

Mus musculus [9] = assay: Antiestrogenic activity in immature Tuck No. 1 mouse assessed as reduction of 17beta-estradiol-induced mean uterine weight at 10 molar ratio of compound/17beta-estradiol, sc qd for 3 days (reference value: 25.5 +/- 1.9 mg); type: functional
[10] = target: T1, Estrogen receptor (Mus musculus); assay: Displacement of [6,7-3H]-17beta-estadiol from estrogen receptor in Tuck No. 1 mouse uterine cytosol at 1 molar ratio of compound/radioligand incubated 15 mins prior to radioligand addition measured after 1 hr by liquid scintillation counting relative to control; conditions: Uterus; method in brief: as §1
Rattus norvegicus [11] = assay: Antiestrogenic activity in immature Wistar rat assessed as reduction of 17beta-estradiol-induced mean uterine weight at 10 molar ratio of compound/17beta-estradiol, sc qd for 3 days (reference value: 64.4 +/- 3.5 mg); type: functional; method in brief: as §2

Work on `CN(C)CCOc1ccc2c(c1)C(c1ccccc1)=C[C@@H]1[C@@H]2CC[C@]2(C)[C@@H](O)CC[C@@H]12` yielded an Activity [1] of 103%.

`Cc1cc(O)cc2c1[C@H]1CC[C@]3(C)[C@@H](O)CC[C@H]3[C@@H]1CC2=O` was tested, and the Activity [2] was 38% and the Activity [1] was 14%.

Compound `CCN(CC)CCOc1ccc2c(c1)C(c1ccccc1)=C[C@@H]1[C@@H]2CC[C@]2(C)[C@@H](O)CC[C@@H]12` has an Activity [1] of 101%.

`C[C@]12CC[C@@H]3c4ccc(O)cc4/C(=N\NC(N)=S)C[C@H]3[C@@H]1CC[C@@H]2O` showed an Activity [3] of 54%, an Activity (Mus musculus [4]) of 34.3 mg and an Activity (Rattus norvegicus [5]) of 77.7 mg.

In the case of `Cc1cc(O)cc2c1[C@H]1CC[C@]3(C)[C@@H](O)CC[C@H]3[C@@H]1C=C2c1ccccc1`, the Activity [2] is reported as 87%, the Activity [1] is reported as 18% and the Activity (Mus musculus [6]) is reported as 32.9 mg. It also gave an Activity (Rattus norvegicus [7]) of 97.1 mg.

For `C[C@]12CC[C@@H]3c4ccc(O)cc4C(=O)C[C@H]3[C@@H]1CC[C@@H]2O`, the Activity [8] was 38%.

With `CCN(CC)CCOc1ccc2c(c1)C(Cc1ccccc1)=C[C@@H]1[C@@H]2CC[C@]2(C)[C@@H](O)CC[C@@H]12` the Activity [1] was 89%.

`CN(C)CCOc1ccc2c(c1)C(=O)C[C@@H]1[C@@H]2CC[C@]2(C)[C@@H](O)CC[C@@H]12` showed an Activity [1] of 66%.

`C[C@]12CC[C@@H]3c4ccc(O)cc4/C(=N\N4C(=N)SCC4=O)C[C@H]3[C@@H]1CC[C@@H]2O` gave an Activity (Mus musculus [9]) of 28.4 mg and an Activity [3] of 84%.

Compound `Cc1cc(OCCN(C)C)cc2c1[C@H]1CC[C@]3(C)[C@@H](O)CC[C@H]3[C@@H]1C=C2c1ccccc1` has an Activity [1] of 88%.

With `C[C@]12CC[C@@H]3c4ccc(O)cc4C(c4ccccc4)=C[C@H]3[C@@H]1CC[C@@H]2O` the Activity (Mus musculus [9]) was 28.6 mg, the Activity [8] was 13% and the Activity [3] was 3%. For the same compound, the Activity [10] was 66% and the Activity (Rattus norvegicus [11]) was 74.1 mg.

From ChEMBL document CHEMBL3244009, “Potential steroidal antiestrogens” (1977)
